Here are results for two compounds from ChEMBL document CHEMBL3616436, “Synthesis, cytotoxicity and antimicrobial activity of thiourea derivatives incorporating 3-(trifluoromethyl)phenyl moiety” (Eur J Med Chem, 2015).

Molecules are shown by their SMILES. Active and inactive are the calls of the source. No cut-off for these calls is given here.

For data set [1], the system named is Human immunodeficiency virus 1. In words: Antiviral activity against HIV1 3B infected in human MT4 cells assessed as protection against virus-induced cytopathogenicity by MTT assay. It counts as functional, organism-based. The settings on record: Human immunodeficiency virus 1, 3B.
A short description of data set [2]: Cytotoxicity against human MT4 cells. It counts as cell-based.
Data set [3] deals with Escherichia coli. In words: Antimicrobial activity against Escherichia coli ATCC 10538 after 18 hrs by twofold serial microdilution method. The format is functional, organism-based. Background: In broth dilution the organism is exposed to a series of concentrations in liquid medium.
Data set [4] concerns Human alphaherpesvirus 1. In words: Antiviral activity against Human herpesvirus 1 KOS ATCC VR-1493 infected in African green monkey Vero 76 cells assessed as reduction of virus-plaque formation after 3 days by crystal violet staining. The format is functional, organism-based. The settings on record: Human alphaherpesvirus 1, KOS ATCC VR1493, Vero, 72 h. In a few lines:
(§1)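 Plaque reduction: Vero-76 at 2x10^5 cells/well grown to confluent monolayers, infected 2 h at 50–100 PFU/well; after removing unadsorbed virus, overlay of D-MEM, 1% inactivated FBS, 0.75% methylcellulose with or without serial compound dilutions; 3 days at 37°C, fixed and stained with crystal violet in 50% ethanol, plaques counted; EC50 by linear regression.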

Data set [5] deals with Mammalian orthoreovirus 1. The data set is described as follows: Antiviral activity against Reovirus type-1 ATCC VR-214 infected in BHK cells assessed as protection against virus-induced cytopathogenicity after 3 to 4 days by MTT assay. The format is functional, cell-based. The settings on record: Mammalian orthoreovirus 1, ATCC VR-214, BHK. The method in brief:
(§2)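 Cells seeded in 96-well plates (BHK 5x10^4, MDBK 3x10^4 cells/well), grown overnight to confluence, infected at m.o.i. 0.01 (BHK for Reo-1, MDBK for BVDV); serial compound dilutions in maintenance medium with 0.5% inactivated FBS added after 1 h; viability by MTT after 3–4 days at 37°C; EC50 for 50% protection by linear regression.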
(In general: Protection from cytopathic effect is a common read-out in antiviral testing.)

For data set [6], the system named is Vesicular stomatitis virus. In words: Antiviral activity against Vesicular stomatitis virus ATCC VR 1540 infected in African green monkey Vero 76 cells assessed as reduction of virus-plaque formation after 2 days by crystal violet staining. It counts as functional, organism-based. The settings on record: ATCC VR 1540, Vero, 48 h.
The test system of data set [7] is Candida albicans. In words: Antimicrobial activity against Candida albicans ATCC 90028 after 24 hrs by twofold serial microdilution method. It counts as functional, organism-based.
Data set [8] concerns Candida parapsilosis. The data set is described as follows: Antimicrobial activity against Candida parapsilosis ATCC 22019 after 24 hrs by twofold serial microdilution method. The format is functional, organism-based.
The nature of data set [9]: Cytotoxicity against BHK cells assessed as cell viability after 48 to 96 hrs by MTT assay. The format is cell-based, Mesocricetus auratus. The following applies: hamster. (In general: Tetrazolium dyes change colour on reduction, which living cells bring about.)
The test system of data set [10] is Pseudomonas aeruginosa. The data set is described as follows: Antimicrobial activity against Pseudomonas aeruginosa ATCC 27863 after 18 hrs by twofold serial microdilution method. It counts as functional, organism-based.
The test system of data set [11] is Vaccinia virus. In words: Antiviral activity against Human Vaccinia virus ATCC VR-1549 infected in African green monkey Vero 76 cells assessed as reduction of virus-plaque formation after 3 days by crystal violet staining. It counts as functional, organism-based. The settings on record: Orthopoxvirus vaccinia, ATCC VR-1549, Vero, 72 h.
Data set [12] is described as follows: Cytotoxicity against bovine MDBK cells assessed as cell viability after 48 to 96 hrs by MTT assay. The following applies: cattle. The format is cell-based, Bos taurus.
The test system of data set [13] is Pseudomonas aeruginosa. In words: Antimicrobial activity against Pseudomonas aeruginosa NCTC 6749 after 18 hrs by twofold serial microdilution method. It counts as functional, organism-based.
The subject of data set [14] is Yellow fever virus. The data set is described as follows: Antiviral activity against Yellow fever virus 17D infected in BHK cells assessed as protection against virus-induced cytopathogenicity after 3 to 4 days by MTT assay. The format is functional, cell-based.
Data set [15] has as its system Candida albicans. In words: Antimicrobial activity against Candida albicans ATCC 10231 after 24 hrs by twofold serial microdilution method. It counts as functional, organism-based.
A short description of data set [16]: Antiviral activity against Bovine viral diarrhea virus 1-NADL ATCC VR-534 infected in MDBK cells assessed as protection against virus-induced cytopathogenicity after 3 to 4 days by MTT assay. The format is functional, cell-based. The settings on record: Bovine viral diarrhea virus isolates and strains, ATCC VR-534, MDBK. The method in brief: as §2
The nature of data set [17]: Cytotoxicity against African green monkey Vero 76 cells assessed as cell viability after 48 to 96 hrs by crystal violet staining. The settings on record: chlorocebus sabaeus. The format is cell-based.
Data set [18] concerns Escherichia coli. In words: Antimicrobial activity against Escherichia coli NCTC 8196 after 18 hrs by twofold serial microdilution method. The format is functional, organism-based.
The subject of data set [19] is Escherichia coli. In words: Antimicrobial activity against Escherichia coli ATCC 25922 after 18 hrs by twofold serial microdilution method. It counts as functional, organism-based.
Data set [20] relates to Coxsackievirus B5. The data set is described as follows: Antiviral activity against Human coxsackievirus B5 ATCC VR-29 infected in African green monkey Vero 76 cells assessed as reduction of virus-plaque formation after 3 days by crystal violet staining. The following applies: Enterovirus B, ATCC VR-29, Vero, 72 h. The format is functional, organism-based. In a few lines: as §1

Data set [21] concerns Poliovirus 1. In words: Antiviral activity against Poliovirus type 1 ATCC VR-1562 infected in African green monkey Vero 76 cells assessed as reduction of virus-plaque formation after 2 days by crystal violet staining. The format is functional, organism-based. The settings on record: Enterovirus C, ATCC VR-1562, Vero, 48 h.
The test system of data set [22] is Pseudomonas aeruginosa. The data set is described as follows: Antimicrobial activity against Pseudomonas aeruginosa ATCC 15442 after 18 hrs by twofold serial microdilution method. The format is functional, organism-based.
Data set [23] deals with Bordetella bronchiseptica. The data set is described as follows: Antimicrobial activity against Bordetella bronchiseptica ATCC 4617 after 18 hrs by twofold serial microdilution method. It counts as functional, organism-based.

One may read the EC50 as the concentration that produces a half-maximal response. Usually CC50 stands for the concentration at which the toxic effect on the cells reaches its halfway point. In the case of `FC(F)(F)c1cccc(NC(=S)Nc2ccccc2Br)c1`, the EC50 in [1] was over 36 µM; in data set [4], over 50 µM; in [5], over 59 µM; in data set [6], over 50 µM; in data set [11], over 50 µM; in [14], over 59 µM. For the same compound, the EC50 in [16] is over 100 µM; in data set [20], over 50 µM; in [21], over 50 µM. Besides, the CC50 in [2] is 36 µM; in data set [9], 59 µM; in data set [12], over 100 µM; in [17], 50 µM. In addition, the result in [3], in data set [7], in data set [8], in data set [10], in data set [13] and in data set [15] was inactive. The outcome in data set [18], in data set [19], in [22] and in data set [23] was inactive.

As to `CC[C@H]1CC[C@H](c2ccc(NC(=S)Nc3cccc(C(F)(F)F)c3)cc2)CC1`, the EC50 is over 39 µM in data set [1]; over 10 µM in data set [4]; over 10 µM in [5]; over 10 µM in [6]; over 10 µM in data set [11]; over 10 µM in data set [14]. The EC50 was over 9 µM in [16], over 10 µM in [20] and over 10 µM in [21]. Moreover, the CC50 stood at 39 µM in data set [2], 10 µM in data set [9], 9 µM in data set [12] and 10 µM in data set [17]. For the same compound, the outcome in data set [3], in data set [7], in [8], in [10], in data set [13] and in data set [15] was inactive. Further, the result in [18], in data set [19], in data set [22] and in data set [23] was inactive.
